Measurements: ChEMBL document CHEMBL4130466, “Angeloylated Germacranolides from Daucus virgatus and Their Plasmodium Transmission Blocking Activity” (J Nat Prod, 2017)

Key:
Plasmodium berghei [1] = experiment: Antiplasmodial activity against Plasmodium berghei CTRPp expressing GFP assessed as inhibition of early sporogonic stages development at 50 ug/ml after 24 hrs by fluorescence microscopy
Plasmodium berghei [2] = experiment: Antiplasmodial activity against Plasmodium berghei CTRPp expressing GFP assessed as inhibition of early sporogonic stages development after 24 hrs by fluorescence microscopy
A-375 = experiment: Cytotoxicity against human A375 cells; format: cell-based
HaCaT = experiment: Cytotoxicity against human HaCaT cells; format: cell-based
Plasmodium berghei [3] = experiment: Antiplasmodial activity against Plasmodium berghei CTRPp expressing GFP assessed as decrease in capacity of zygote to undergo ookinete maturation after 24 hrs by Zeiss fluorescence microscopy; format: functional, organism-based
Summary of the method: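 Mice were primed with phenylhydrazine 120 mg/kg ip and infected ip with 10^7 P. berghei CTRPp.GFP RBCs. Day-4 blood with >3 exflagellation centres/1000 RBCs went into pH 7.4 RPMI 1640 (100 μM xanthurenic acid, 20% FBS) with compound over a dose range. Incubation was 19 °C, 24 h. GFP zygotes and ookinetes were counted by fluorescence microscopy, with inhibition calculated against 0.1% DMSO. Wells were in triplicate, and experiments were run at least twice.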

Row | SMILES | inhibition at 50 µg/mL (Plasmodium berghei [1]) [%] | other results
1 | C/C=C(/C)C(=O)O[C@]1(C)C(=O)O[C@H]2C/C(C)=C/CC[C@]3(C)O[C@H]3[C@H](OC(=O)[C@@]3(C)O[C@H]3C)[C@@H]21 | 22 to 35 | 
2 | C=C1C[C@H](OC(=O)/C(C)=C\C)[C@H]2[C@H](/C=C(\C)CC[C@@H]1O)OC(=O)[C@@]2(C)O | 22 to 35 | 
3 | C=C1C[C@@H]2OC(=O)[C@@](C)(O)[C@H]2[C@@H](OC(=O)/C(C)=C\C)[C@@H]2O[C@@]2(C)CC[C@H]1OO | 22 to 35 | 
4 | C=C[C@@]12COC(=O)C(=C)[C@@H]1[C@@H](O)[C@H](C(=C)C(=O)OC)[C@@H](OC(=O)C(=C)CO)C2 [VERNODALOL] |  | IC50 (Plasmodium berghei [2]): 19 µM
5 | C/C=C(/C)C(=O)O[C@H]1/C=C(\C)CC[C@@H]2O[C@@]2(C)C[C@@H]2OC(=O)[C@@](C)(O)[C@@H]12 | 22 to 35 | 
6 | C/C=C(/C)C(=O)O[C@@H]1[C@H]2[C@H](C/C(C)=C/CC[C@]3(C)O[C@@H]13)OC(=O)[C@@]2(C)O | 22 to 35 | 
7 | C/C=C(/C)C(=O)O[C@]1(C)C(=O)O[C@H]2C/C(C)=C/CC/C(C)=C/[C@H](OC(=O)[C@@]3(C)O[C@H]3C)[C@@H]21 | 92 | IC50 (A-375): > 100 µM; IC50 (Plasmodium berghei [2]): 82.3 µM; IC50 (HaCaT): > 100 µM; IC50 (Plasmodium berghei [3]): 48.4 µM
8 | C/C=C(/C)C(=O)O[C@]1(C)C(=O)O[C@H]2C[C@]3(C)O[C@H]3CC/C(C)=C/[C@H](OC(=O)[C@@]3(C)O[C@H]3C)[C@@H]21 | 22 to 35 | 
